Source: PubChem BioAssay (PCMD)
Yeast eIF2B: modulators of yeast eIF2B activity | S. cerevisiae eIF2B-epsilon R284H, GCN4-lacZ luminescence | inhibition, % at 25 µM (by protocol) | 0.91% of 27,000 active;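 active = mutant luminescence inhibited past about 50% while wild type luminescence and mutant growth stay under set limits, limit read from the data; inconclusive = mutant versus wild type luminescence inhibition gap past a set limit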
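Times: 16 h growth with compound at 30 °C, 90 min Beta-Glo step; Assay system: yeast eIF2B-epsilon R284H mutant carrying GCN4–beta-galactosidase fusion; Measure: % inhibition of reporter signal and growth versus controls; Dosing: one concentration, 25 µM, 0.25% DMSO; Buffer or medium: YPD yeast growth medium; Measured by: Beta-Glo luminescence plus absorbance at 595 nm.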
Yeast growth tox: Inhibitors of S. cerevisiae growth, toxicity. 0.3% of 30,000 active. growth inhibition, % at 25 µM (by protocol). S. cerevisiae wild-type growth, A595 turbidity, 16 h;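 active = mutant and wild-type yeast strains alike exhibit over 30% growth inhibition; inconclusive = a strain exceeds 50% while the second remains under 30%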;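 also: 0% = untreated cell controls and 100% = YPD media blanks without cells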
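System – wild-type and eIF2Bepsilon-R284H mutant S. cerevisiae, screened separately · Measured by – absorbance at 595 nm (turbidity) · Timing – 16 h compound exposure during growth at 30 °C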
* hit, by the source's call. This is a sample that favours compounds with a hit; in the whole collection about 1% have one here.

Screening CCOC(=O)c1c(NC=O)sc2c1CCC2 returned Yeast eIF2B 8 and Yeast growth tox 9.
Screening CN1C(=O)CC2(CC(=O)N(Cc3ccccc3)C2)C1=O (configuration not stated) returned Yeast eIF2B 61*.
Cc1cccc(C(=O)Nc2cccc(C(=O)N3CCOCC3)c2)c1 was read as Yeast eIF2B 22 and Yeast growth tox 4.
For CC(=O)Nc1ccc(NC(=O)Oc2ccccc2)cc1 the results were Yeast eIF2B 9 and Yeast growth tox -11.
`Cc1ccnc(NS(=O)(=O)c2ccc(NC(=O)C34CC5CC(C)(CC(C)(C5)C3)C4)cc2)n1` gave Yeast eIF2B 16 and Yeast growth tox 26.
`CCOC(=O)c1ccc(N2C(=O)C=CC2=O)cc1` gave Yeast eIF2B 96 and Yeast growth tox 90*.
For O=c1c2ccccc2c(C=NCCc2ccccc2)c(O)n1Cc1ccccc1 the results were Yeast eIF2B -12 and Yeast growth tox 18.
Cc1cc2c(cc1C)CSC(c1ccccc1O)SC2 was read as Yeast growth tox 81*.
CC(=O)/C=C(\C)Nc1ccc(-c2cnc(-c3ccccc3)o2)cc1 was read as Yeast eIF2B 70* and Yeast growth tox -21.
Screening CCCCNC(=O)C1CCCN1C(=O)NC1CCCCC1 (configuration not stated) returned Yeast growth tox 5.
CC(C)(C)C(=O)Cn1c(=N)n(Cc2ccccc2Cl)c2ccccc21 was read as Yeast growth tox 3.
`CSCCC(C(=O)Nc1ccc2c(c1)OCO2)N1C(=O)c2ccccc2C1=O` (configuration not stated) gave Yeast eIF2B -10 and Yeast growth tox 6.
For O=C(Nc1nc(-c2ccc(S(=O)(=O)N3CCCC3)cc2)cs1)c1cccs1 the results were Yeast eIF2B 5.
For CCOC(=O)c1c(NC(=O)c2c(Br)cnn2CC)sc(C)c1C the results were Yeast eIF2B 26 and Yeast growth tox -17.
`CCOc1ccc(-n2nc(C(=O)N3CCN(CC)CC3)c3ccccc3c2=O)cc1` gave Yeast eIF2B -18 and Yeast growth tox -21.
`CN1CCN(CCC(=O)N2c3ccccc3Sc3ccc(Cl)cc32)CC1` gave Yeast eIF2B 20 and Yeast growth tox -2.
CCOc1cc(-c2nc(-c3cc(OC)c(OC)c(OC)c3)no2)cc(OCC)c1OCC was read as Yeast eIF2B 4 and Yeast growth tox -16.
Screening Cc1ccc2nc(-c3cccnc3)oc2c1 returned Yeast eIF2B 53* and Yeast growth tox -4.
For c1ccc(N(c2ccccc2)c2nc(-n3ccnc3)nc(-n3ccnc3)n2)cc1 the results were Yeast eIF2B 95 and Yeast growth tox 101*.
For CC(=O)c1ccc(NC(=O)c2noc3c2CCCCC3)cc1 the results were Yeast eIF2B 69* and Yeast growth tox -9.
Screening COC(=O)c1sc(OC)cc1OCc1ccc(C)cc1 returned Yeast eIF2B 25 and Yeast growth tox 8.
For COCC(=O)Nc1ccccc1NC(C)=O the results were Yeast eIF2B 24 and Yeast growth tox 4.
For CC(C)(C)NS(=O)(=O)c1ccc(CCC(=O)NCc2cccnc2)cc1 the results were Yeast eIF2B -30 and Yeast growth tox 11.
Fc1ccc(Nc2nc(Oc3ccc4c(c3)OCO4)nc(N3CCOCC3)n2)c(F)c1 was read as Yeast eIF2B 57* and Yeast growth tox -67.
Screening N/C(=N\OC(=O)c1ccccc1Cl)c1cccnc1 returned Yeast eIF2B 31 and Yeast growth tox 6.
For COc1ccccc1-c1noc(CCC(=O)Nc2ccccc2Cl)n1 the results were Yeast eIF2B -22 and Yeast growth tox -4.
For COc1ccc(C2(O)CCN(Cc3nnnn3Cc3ccc(C)cc3)CC2)cc1 the results were Yeast eIF2B -6 and Yeast growth tox 11.
Screening O=C(Nc1ccc2c(c1)CCC2)C1CCCO1 (configuration not stated) returned Yeast eIF2B 21 and Yeast growth tox 5.
O=C(c1cccs1)N1CCCC1 was read as Yeast eIF2B 5 and Yeast growth tox 0.
For CCOC(=O)/C=c1\sc2n(c1=O)CCN=2 the results were Yeast eIF2B 38 and Yeast growth tox -14.
O=C(c1cccs1)N1CCC(c2ccccc2)C1 (configuration not stated) was read as Yeast eIF2B 71* and Yeast growth tox 18.
COc1ccccc1NC(=O)CSc1nnc(CNC(=O)COc2ccc(Cl)cc2)o1 was read as Yeast eIF2B 25 and Yeast growth tox 2.
